Active and inactive are the calls of the source.
Experiments:
[1] = Cytotoxicity against mouse […] cells after 48 hrs by MTT assay; type: cell-based
Outline: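 J774 macrophages in DMEM (4 mM L-glutamine, 10% heat-inactivated FBS) were seeded at 1 × 10^5 cells/well and grown for 48 h at 37 °C, 5% CO2. They were then exposed to compounds at 25–400 µM for 48 h. MTT (0.1 mg/mL final) was added for 3 h, formazan was dissolved in DMSO/glycine buffer pH 10.5, and absorbance was read at 560 nm to give an IC50.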

Rattus norvegicus [2] = experiment: Antihyperalgesic activity against carrageenan-induced thermal hyperalgesia in Wistar rat assessed as latency of withdrawal response at 100 umol/kg, po administered 1 hr before carrageenan challenge measured after 30 to 240 mins by hot plate test; type: functional, organism-based
Outline: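 Wistar rats of both sexes (150–200 g) dosed orally at 100 µmol/kg as suspension in 5% arabic gum in saline, vehicle controls. After 1 h, 1% carrageenan (1 mg/paw) or saline injected subplantar. Left hind paw withdrawal latency on hot plate at 51 ± 0.1 °C read at 0–240 min, 20 s cut-off. Δ latency = time-0 latency minus later latency; mean ± SEM, n = 8–10; Student t-test.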

Mus musculus [3] = experiment: Analgesic activity in albino mouse assessed as inhibition of acetic acid-induced abdominal constriction at 100 umol/kg, po administered 1 hr before acetic acid challenge measured after 30 mins relative to control; type: functional; conditions: Abdomen
Outline: (§1)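 Albino mice of both sexes (18–23 g) were dosed orally as a suspension in 5% arabic gum in saline, with vehicle controls. After 1 h they received 0.6% acetic acid ip (0.1 mL/10 g). Constrictions were counted for 20 min starting 10 min after injection. Data are % inhibition vs vehicle, mean ± SEM, Student t-test.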

HT-29 [4] = experiment: Inhibition of TNF-alpha-induced NFkappaB activation expressed in human HT-29 cells coexpressing hrGFP at 50 uM after 24 hrs by propidium iodide staining-based flow cytometric analysis relative to control; type: cell-based
Outline: (§2)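 HT-29 cells stably expressing NF-κB-driven hrGFP given compound (DMSO <0.5%) for 2 h at the maximum non-cytotoxic concentration, then TNF-α at 3 ng/mL final for 18–24 h. Cells trypsinised and stained with propidium iodide; 5000 events gated on FSC/SSC. The %GFP-positive among PI-excluding live cells is normalised to TNF-α/DMSO control, ± SD.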

HT-29 [5] = experiment: Inhibition of NF-kappaB activation expressed in human HT-29 cells assessed as inhibition of TNFalpha-stimulated IL8 release at 50 uM after 24 hrs by flow cytometric analysis relative to control; type: cell-based
Outline: (§3)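 Reporter HT-29-NF-κB-hrGFP cells pretreated 2 h with compound (DMSO <0.5%) at the highest concentration with 100% survival, then stimulated with TNF-α (3 ng/mL final) for 18–24 h at 37 °C. IL-8 in clarified supernatant measured by flow cytometric bead assay (500 events). Expressed as % of TNF-α/DMSO control ± SD; thalidomide as reference.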

[6] = Induction of NO release in 0.1 M Tris-HCl and 0.1 mM DTPA at pH 7.4 measured for 20 mins in presence of cysteine; type: physicochemical; conditions: buffer, pH 7.4, 20 min
Outline: (§4)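 Electrochemical NO detection with an ISO-NOP sensor. Compounds in DMSO added to 0.1 M Tris-HCl, 0.1 mM DTPA at pH 7.4 or 8.3. Cysteine (300 or 100 µM) added and NO recorded for 20 min at 25 or 37 °C; compound:Cys ratio 1:1 at 25 °C, with 3:1 and 37 °C runs also made.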

Glycine max = experiment: Inhibition of soybean lipoxygenase using arachidonic acid as substrate at 50 uM
Outline: (§5)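 Soybean 15-lipoxygenase kit assay, arachidonic acid substrate, H2O2 as lipoxygenating agent in 0.1 M Tris-HCl pH 7.4. Single-point screen at 50 µM. IC50 found by varying concentration over 10–100 µM. Quercetin at 4 µM as positive control; duplicate means; Student t-test.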

[7] = Induction of NO release in 0.1 M Tris-HCl and 0.1 mM DTPA at pH 8.3 measured for 20 mins in presence of cysteine; type: physicochemical; conditions: buffer, pH 8.3, 20 min; outline: as §4
Rattus norvegicus [8] = experiment: Antiinflammatory activity in albino rat assessed as inhibition of carrageenan-induced paw edema at 100 umol/kg, po administered 1 hr before carrageenan challenge measured after 3 hrs by plethysmometric analysis relative to control; type: functional
Outline: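 Albino rats of both sexes (150–200 g) were dosed orally as a suspension in 1% Tween 80 in saline, with vehicle controls. After 1 h, 0.1 mL 1% carrageenan or saline was injected subplantar. Paw volume was read by glass plethysmometer at 3 h. Edema = carrageenan-paw minus saline-paw volume; % inhibition vs vehicle; Student t-test.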

HT-29 [9] = experiment: Pro-inflammatory activity in NFkappaB-GFP transfected human HT-29 cells at 25 to 400 uM after 24 hrs by propidium iodide staining-based flow cytometric analysis; type: ADME, cell-based; conditions: ht-29, 24 h
Outline: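 Reporter HT-29-NF-κB-hrGFP cells given compound alone, without TNF-α, for 18–24 h at 37 °C after the same 2 h pre-incubation. GFP-positive live (propidium iodide-excluding) cells counted by flow cytometry; IL-8 in supernatant measured by bead-based flow cytometry.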

[10] = Cytotoxicity against human HT-29 cells expressing NF-kappaB-hrGFP assessed as highest non-cytotoxic dose for 100% cell survival after 24 hrs by MTT assay; type: cell-based; conditions: read-out: Activity
Outline: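 HT-29 cells stably carrying pNF-κB-hrGFP, seeded at 0.5 × 10^6/mL in DMEM with 10% FBS, grown 24 h at 37 °C, 5% CO2. Compounds added in DMSO (<0.5% v/v final) at 12.5–400 µM for 24 h. Viability by MTT reduction (2 h), formazan dissolved in DMSO/glycine buffer, read at 560 nm.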

HT-29 [11] = experiment: Inhibition of NF-kappaB activation expressed in human HT-29 cells assessed as inhibition of TNFalpha-stimulated IL8 release at 400 uM after 24 hrs by flow cytometric analysis relative to control; type: cell-based; outline: as §3
HT-29 [12] = experiment: Inhibition of NF-kappaB activation expressed in human HT-29 cells assessed as inhibition of TNFalpha-stimulated IL8 release at 100 uM after 24 hrs by flow cytometric analysis relative to control; type: cell-based; outline: as §3
HT-29 [13] = experiment: Inhibition of TNFalpha-induced NF-kappaB activation expressed in human HT-29 cells coexpressing hrGFP at 100 uM after 24 hrs by propidium iodide staining-based flow cytometric analysis relative to control; type: cell-based; outline: as §2
HT-29 [14] = experiment: Inhibition of TNFalpha-induced NF-kappaB activation expressed in human HT-29 cells coexpressing hrGFP at 400 uM after 24 hrs by propidium iodide staining-based flow cytometric analysis relative to control; type: cell-based; outline: as §2
HT-29 [15] = experiment: Inhibition of NF-kappaB activation expressed in human HT-29 cells assessed as inhibition of TNFalpha-stimulated IL8 release at 200 uM after 24 hrs by flow cytometric analysis relative to control; type: cell-based; outline: as §3
HT-29 [16] = experiment: Inhibition of TNFalpha-induced NF-kappaB activation expressed in human HT-29 cells coexpressing hrGFP at 200 uM after 24 hrs by propidium iodide staining-based flow cytometric analysis relative to control; type: cell-based; outline: as §2
Salmonella typhimurium [17] = experiment: Induction of mutagenesis in Salmonella Typhimurium TA98 assessed as number of revertants at 3.1 to 250 ug/plate in presence of mouse liver S9 fraction; type: toxicity, organism-based; conditions: salmonella enterica subsp. enterica serovar typhimurium
Outline: (§6)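 S. typhimurium TA98, plate incorporation on minimal glucose (Vogel-Bonner) agar. Compounds were in DMSO, dosed in triplicate with a top non-toxic dose of 250 or 350 µg/plate. Runs were without S9 (positive control 4-nitro-o-phenylenediamine, 20 µg/plate) or with 500 µL Aroclor-induced mouse liver S9 (positive control 2-aminofluorene, 10 µg/plate), plus a DMSO control. Revertants were counted manually; mutagenic means ≥2-fold spontaneous revertants at two consecutive doses.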

[18] = Inhibition of soybean lipoxygenase using arachidonic acid as substrate; design: species or system Glycine max; outline: as §5
Mus musculus [19] = experiment: Analgesic activity in albino mouse assessed as inhibition of acetic acid-induced abdominal constriction at 100 umol/kg, po administered 1 hr before acetic acid challenge measured after 60 mins relative to control; type: functional; conditions: Abdomen; outline: as §1
Salmonella typhimurium [20] = experiment: Induction of mutagenesis in Salmonella Typhimurium TA98 assessed as number of revertants at 3.1 to 250 ug/plate in absence of mouse liver S9 fraction; type: toxicity, organism-based; conditions: salmonella enterica subsp. enterica serovar typhimurium; outline: as §6
[21] = Solubility of the compound in soybean lipoxygenase assay buffer at pH 7.4 at >50 uM; type: physicochemical
HT-29 [22] = experiment: Inhibition of TNF-alpha-induced NFkappaB activation expressed in human HT-29 cells coexpressing hrGFP at 20 uM after 24 hrs by propidium iodide staining-based flow cytometric analysis relative to control; type: cell-based; outline: as §2
HT-29 [23] = experiment: Inhibition of NF-kappaB activation expressed in human HT-29 cells assessed as inhibition of TNFalpha-stimulated IL8 release at 20 uM after 24 hrs by flow cytometric analysis relative to control; type: cell-based; outline: as §3
[24] = biological target: T1, Prostaglandin G/H synthase 1 (Ovis aries) (UniProt P05979); conditions: 0.1 uM
T1 sequence (whole entry): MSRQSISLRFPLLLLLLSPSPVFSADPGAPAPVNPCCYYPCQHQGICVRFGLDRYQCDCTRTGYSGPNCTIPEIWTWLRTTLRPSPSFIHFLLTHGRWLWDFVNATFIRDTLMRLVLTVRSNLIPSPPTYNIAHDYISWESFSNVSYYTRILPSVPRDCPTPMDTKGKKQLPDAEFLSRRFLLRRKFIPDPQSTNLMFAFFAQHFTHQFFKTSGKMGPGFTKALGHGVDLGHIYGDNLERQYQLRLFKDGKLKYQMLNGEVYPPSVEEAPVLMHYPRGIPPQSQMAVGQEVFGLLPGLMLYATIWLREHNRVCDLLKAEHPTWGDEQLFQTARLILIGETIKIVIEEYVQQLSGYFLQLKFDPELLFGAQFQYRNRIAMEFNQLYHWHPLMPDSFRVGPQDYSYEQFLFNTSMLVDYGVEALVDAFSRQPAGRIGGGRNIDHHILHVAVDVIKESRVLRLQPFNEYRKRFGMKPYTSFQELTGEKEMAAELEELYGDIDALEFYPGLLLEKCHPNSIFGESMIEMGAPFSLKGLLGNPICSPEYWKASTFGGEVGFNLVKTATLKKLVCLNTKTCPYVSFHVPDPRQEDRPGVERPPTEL

| Structure (SMILES) | IC50 [1] | Activity [6] | inhibition (Glycine max) | Activity [7] | inhibition in vivo at 100 µmol/kg (Rattus norvegicus [8]) | Activity (HT-29 [9]) | MNTC at 24 h [10] | inhibition (HT-29 [11]) | inhibition (HT-29 [12]) | NF-kappaB activity (% of TNF-alpha control) (HT-29 [13]) | NF-kappaB activity (GFP-positive cells), % of TNF-alpha control (HT-29 [14]) | inhibition in vivo at 100 µmol/kg (Mus musculus [19]) | other results |
| --- | --- | --- | --- | --- | --- | --- | --- | --- | --- | --- | --- | --- | --- |
| O=C(N/N=C/c1ccc2no[n+]([O-])c2c1)c1cccnc1 | 31 µM | 0 nM/min | 0% | 0.64 nM/min | 0% | Non-toxic | 50 µM | – | – | – | – | – | Activity (Rattus norvegicus [2]): inactive; inhibition in vivo at 100 µmol/kg (Mus musculus [3]): 35%; NF-kappaB activation (% of TNF-alpha control) (HT-29 [4]): 66%; inhibition (HT-29 [5]): 29% |
| O=C1CCC(N2C(=O)c3ccccc3C2=O)C(=O)N1 (stereo not drawn) [THALIDOMIDE] | > 400 µM | – | – | – | – | Non-toxic | 100 µM | 57% | 63% | 126% | 116% | – | inhibition (HT-29 [15]): 77%; inhibition (HT-29 [16]): 114% |
| Cc1c(C(=O)N/N=C/c2ccc(C(=O)O)cc2)no[n+]1[O-] | > 400 µM | 1.04 nM/min | 74% | 0.19 nM/min | 16% | Non-toxic | 400 µM | 53% | – | – | 125% | 0% | Activity (Salmonella typhimurium [17]): Non-toxic; IC50 [18]: 35 µM; Activity (Salmonella typhimurium [20]): Non-toxic |
| Cc1c(/C=N/NC(=O)c2cccnc2)no[n+]1[O-] (mixture of isomers) | > 400 µM | – | 22% | – | – | Non-toxic | 100 µM | – | 105% | 112% | – | – | solubility [21]: Insoluble |
| O=S(=O)(c1ccccc1)c1no[n+]([O-])c1S(=O)(=O)c1ccccc1 | – | 3700 nM/min | – | – | – | Non-toxic | 20 µM | – | – | – | – | – | inhibition (HT-29 [22]): 6%; inhibition (HT-29 [23]): 6% |
| COc1ccc2c(c1)c(CC(=O)O)c(C)n2C(=O)c1ccc(Cl)cc1 [INDOMETHACIN] | – | – | – | – | 61% | – | – | – | – | – | – | 44% | inhibition [24]: 49.7% |

Source: ChEMBL document CHEMBL1955718, “Discovery of new orally effective analgesic and anti-inflammatory hybrid furoxanyl N-acylhydrazone derivatives” (Bioorg Med Chem, 2012)
